Experimental data as given in ChEMBL document CHEMBL1131065, “1,4- and 2,6-disubstituted amidoanthracene-9,10-dione derivatives as inhibitors of human telomerase” (J Med Chem, 1998).
Calls of active or inactive are those of the source. The calls are words filed in the database; no cut-off is given here.

Key:
A2780 = test: Concentration required to inhibit A2780-cell growth by 50%; assay type: functional, cell-based; details: Homo sapiens
In short: (§1)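 Human ovarian carcinoma cells grown as monolayers in DMEM with 10% FBS, 2 mM glutamine and 0.5 µg/mL hydrocortisone under 6% CO2. 3000–6000 cells per well, attached overnight. Salts dissolved in water, added in quadruplicate at final 0.05, 0.25, 1, 5 and 25 µM for 96 h. Cells fixed with TCA and stained with SRB, absorbance read at 540 nm. IC50 taken from mean absorbance as % of untreated control.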

CH1 = test: Concentration required to inhibit CH1-cell growth by 50%; assay type: functional, cell-based; details: Homo sapiens; in short: as §1
SK-OV-3 = test: Concentration required to inhibit SKOV-3-cell growth by 50%; assay type: functional, cell-based; details: Homo sapiens; in short: as §1
[1] = molecular target: DNA polymerase I, thermostable (Thermus aquaticus) (UniProt P19821); test: Inhibition of Taq polymerase at 50 uM (No inhibition)
Chain of DNA polymerase I, thermostable (Thermus aquaticus) (P19821 whole entry): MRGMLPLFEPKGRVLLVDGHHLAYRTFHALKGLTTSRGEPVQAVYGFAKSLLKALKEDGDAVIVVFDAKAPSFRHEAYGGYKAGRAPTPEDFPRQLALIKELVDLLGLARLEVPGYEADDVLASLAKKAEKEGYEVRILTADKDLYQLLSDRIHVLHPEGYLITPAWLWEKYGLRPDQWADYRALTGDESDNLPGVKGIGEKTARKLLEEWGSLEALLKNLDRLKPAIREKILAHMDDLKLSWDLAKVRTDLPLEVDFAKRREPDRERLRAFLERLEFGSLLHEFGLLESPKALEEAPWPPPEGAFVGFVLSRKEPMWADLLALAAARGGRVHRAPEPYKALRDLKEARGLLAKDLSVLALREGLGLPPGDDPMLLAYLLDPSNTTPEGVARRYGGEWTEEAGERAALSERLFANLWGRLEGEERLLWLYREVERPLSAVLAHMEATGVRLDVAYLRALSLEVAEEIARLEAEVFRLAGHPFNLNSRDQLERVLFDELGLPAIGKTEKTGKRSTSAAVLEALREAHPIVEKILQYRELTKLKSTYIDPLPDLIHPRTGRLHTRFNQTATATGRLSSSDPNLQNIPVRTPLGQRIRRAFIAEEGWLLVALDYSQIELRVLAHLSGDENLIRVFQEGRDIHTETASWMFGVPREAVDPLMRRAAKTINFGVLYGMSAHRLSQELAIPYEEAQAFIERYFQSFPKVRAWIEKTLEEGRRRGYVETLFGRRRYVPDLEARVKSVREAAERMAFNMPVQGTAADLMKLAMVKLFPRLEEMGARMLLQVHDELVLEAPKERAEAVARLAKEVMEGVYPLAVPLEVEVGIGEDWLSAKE
In short: (§2)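 Compound at final 50 µM in PCR with pCI-neo template and primers, Tris-HCl pH 8.8 buffer, 2.5 mM MgCl2, 200 µM each dNTP, 1.25 U thermostable polymerase. Run 30 cycles of 94 °C 1 min, 55 °C 1 min, 72 °C 2.5 min. Agarose/ethidium bromide read-out against a water no-drug control, scored semiquantitatively.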

[2] = molecular target: T1, Telomerase reverse transcriptase (Homo sapiens, UniProt O14746); test: Inhibition of telomerase activity
T1 sequence (O14746 whole entry): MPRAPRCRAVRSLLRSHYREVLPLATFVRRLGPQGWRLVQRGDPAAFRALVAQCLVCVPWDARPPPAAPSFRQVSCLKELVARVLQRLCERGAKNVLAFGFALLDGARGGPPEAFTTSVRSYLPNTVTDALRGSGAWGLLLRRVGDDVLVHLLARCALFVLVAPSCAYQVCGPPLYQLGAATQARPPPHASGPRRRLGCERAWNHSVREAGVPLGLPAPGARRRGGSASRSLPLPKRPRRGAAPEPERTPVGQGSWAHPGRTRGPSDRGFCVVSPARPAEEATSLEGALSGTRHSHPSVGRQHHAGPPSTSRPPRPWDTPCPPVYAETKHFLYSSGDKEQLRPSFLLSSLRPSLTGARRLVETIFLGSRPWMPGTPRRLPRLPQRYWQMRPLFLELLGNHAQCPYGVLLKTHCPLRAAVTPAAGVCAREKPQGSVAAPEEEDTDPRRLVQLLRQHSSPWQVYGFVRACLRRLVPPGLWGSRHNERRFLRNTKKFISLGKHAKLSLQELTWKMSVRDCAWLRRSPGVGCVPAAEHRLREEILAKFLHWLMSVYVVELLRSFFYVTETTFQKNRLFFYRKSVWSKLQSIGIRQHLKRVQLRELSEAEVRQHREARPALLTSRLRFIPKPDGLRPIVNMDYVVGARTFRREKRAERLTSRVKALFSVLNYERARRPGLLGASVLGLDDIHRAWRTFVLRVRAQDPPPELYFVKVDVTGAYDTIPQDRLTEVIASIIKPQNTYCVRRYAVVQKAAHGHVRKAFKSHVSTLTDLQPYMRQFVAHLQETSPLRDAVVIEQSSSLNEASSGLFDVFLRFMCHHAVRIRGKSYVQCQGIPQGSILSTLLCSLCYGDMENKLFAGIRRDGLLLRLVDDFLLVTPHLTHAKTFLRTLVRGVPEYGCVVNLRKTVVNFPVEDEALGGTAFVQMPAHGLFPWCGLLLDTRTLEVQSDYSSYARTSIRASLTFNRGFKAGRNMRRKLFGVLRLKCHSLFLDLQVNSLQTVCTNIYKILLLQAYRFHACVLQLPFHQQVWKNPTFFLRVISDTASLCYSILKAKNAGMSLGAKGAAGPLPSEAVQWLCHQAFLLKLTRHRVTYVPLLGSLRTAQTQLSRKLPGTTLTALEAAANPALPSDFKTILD
In short: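 Modified cell-free TRAP using CHAPS lysate of exponentially growing A2780 cells. Protein (0.04 µg) incubated with TS primer, 50 µM dNTPs and [α-32P]dCTP in TRAP buffer (pH 8.3) ± compound at 1–50 µM for 20 min at 25 °C. Telomerase heat-killed at 80 °C, then 31-cycle PCR with CX primer and Taq. Products read by denaturing gel/phosphorimaging or TCA filter scintillation counting. IC50 taken relative to controls.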

[3] = molecular target: DNA polymerase I, thermostable (Thermus aquaticus) (UniProt P19821); test: Inhibition of Taq polymerase at 10 uM (No inhibition)
In short: (§3)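 Compound at final 10 µM in a PCR mix: pCI-neo vector template, forward/reverse primers, Tris-HCl pH 8.8 buffer, 2.5 mM MgCl2, 200 µM each dNTP, 1.25 U thermostable polymerase. Run 30 cycles (94/55/72 °C). Products separated on 2% agarose with ethidium bromide and compared to a no-drug water control (~1 kb product); inhibition graded semiquantitatively.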

[4] = molecular target: DNA polymerase I, thermostable (Thermus aquaticus) (UniProt P19821); test: Inhibition of Taq polymerase at 50 uM (Total inhibition); in short: as §2
[5] = molecular target: DNA polymerase I, thermostable (Thermus aquaticus) (UniProt P19821); test: Inhibition of Taq polymerase at 10 uM (Slight inhibition); in short: as §3
[6] = molecular target: T1, Telomerase reverse transcriptase; test: Concentration required to inhibit telomerase activity
In short: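 Cell-free modified TRAP assay. Enzyme source is a CHAPS lysate of exponentially growing A2780 ovarian carcinoma cells, which was clarified and stored at -80 °C. Protein (0.04 μg) was incubated with TS primer, dNTPs and [α-32P]dCTP in TRAP buffer (pH 8.3) ± agent at 1, 5, 10, 20 and 50 μM for 20 min at 25 °C. Telomerase was then heat-inactivated at 80 °C, followed by 31-cycle PCR with CX primer. Products were quantified by gel phosphorimaging or by TCA-precipitated filter scintillation counting. IC50 is relative to controls.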

[7] = molecular target: DNA polymerase I, thermostable (Thermus aquaticus) (UniProt P19821); test: Inhibition of Taq polymerase at 10 uM (Significant inhibition); in short: as §3

Structure (SMILES) | IC50 (A2780) | IC50 (CH1) | IC50 (SK-OV-3) | Taq inhibition [1] | IC50 [2] | Taq inhibition [3] | inhibition [4] | inhibition [5] | IC50 [6] | inhibition [7]
CN(C)CCC(=O)Nc1ccc2c(c1)C(=O)c1ccc(NC(=O)CCN(C)C)cc1C2=O | 2550 nM | 1800 nM | 2900 nM |  |  |  |  |  |  | 
CCCN(CCC)CCC(=O)Nc1ccc(NC(=O)CCN(CCC)CCC)c2c1C(=O)c1ccccc1C2=O | 130 nM | 480 nM | 4500 nM | inactive | 50000 nM | inactive |  |  |  | 
O=C(CCN1CCOCC1)Nc1ccc2c(c1)C(=O)c1ccc(NC(=O)CCN3CCOCC3)cc1C2=O | 4800 nM | 20000 nM | 9000 nM |  | > 50000 nM |  |  |  |  | 
C[N+]1(CCC(=O)Nc2ccc3c(c2)C(=O)c2ccc(NC(=O)CC[N+]4(C)CCCCC4)cc2C3=O)CCCCC1 | < 1000 nM | 1850 nM | 2200 nM |  |  |  |  |  |  | 
C[N+]1(CC(=O)Nc2ccc3c(c2)C(=O)c2ccc(NC(=O)C[N+]4(C)CCOCC4)cc2C3=O)CCOCC1 | 13000 nM | 18000 nM | 45500 nM |  |  |  |  |  |  | 
C[N+]1(CCC(=O)Nc2ccc3c(c2)C(=O)c2ccc(NC(=O)CC[N+]4(C)CCCCC4CO)cc2C3=O)CCCCC1CO (centres undefined) | 1250 nM | 2300 nM | 1800 nM |  |  |  |  |  |  | 
C[N+]1(CCC(=O)Nc2ccc(NC(=O)CC[N+]3(C)CCOCC3)c3c2C(=O)c2ccccc2C3=O)CCOCC1 | 760 nM | 1650 nM | 8500 nM |  | 34500 nM |  |  |  |  | 
C[N+](C)(C)CCC(=O)Nc1ccc(NC(=O)CC[N+](C)(C)C)c2c1C(=O)c1ccccc1C2=O | 2150 nM | 2000 nM | 11500 nM |  |  |  |  |  |  | 
O=C1c2c(O)ccc(O)c2C(=O)c2c(NCCNCCO)ccc(NCCNCCO)c21 |  |  |  |  |  |  | Weak inhibition | Weak inhibition |  | 
O=C(CCN1CCCCC1)Nc1ccc(NC(=O)CCN2CCCCC2)c2c1C(=O)c1ccccc1C2=O | 290 nM | 260 nM | 2400 nM |  |  |  |  |  |  | 
O=C(CCN1CCCCC1CO)Nc1ccc(NC(=O)CCN2CCCCC2CO)c2c1C(=O)c1ccccc1C2=O (centres undefined) | 20 nM | 64 nM | 270 nM |  |  |  |  |  |  | 
C[N+]1(CCC(=O)Nc2ccc3c(c2)C(=O)c2ccc(NC(=O)CC[N+]4(C)CCOCC4)cc2C3=O)CCOCC1 | 1900 nM | 1700 nM | 3000 nM |  |  |  |  |  |  | 
C[N+]1(CCC(=O)Nc2ccc(NC(=O)CC[N+]3(C)CCCCC3CO)c3c2C(=O)c2ccccc2C3=O)CCCCC1CO (centres undefined) | 380 nM | 540 nM | 1500 nM |  | 9400 nM |  |  |  |  | 
C[N+]1(CCC(=O)Nc2ccc(NC(=O)CC[N+]3(C)CCCCC3)c3c2C(=O)c2ccccc2C3=O)CCCCC1 | 1750 nM | 4300 nM | 32500 nM |  | 11100 nM |  |  |  |  | 
CCCN(CCC)CCC(=O)Nc1ccc2c(c1)C(=O)c1ccc(NC(=O)CCN(CCC)CCC)cc1C2=O | 380 nM | 1400 nM | 2400 nM |  | > 50000 nM |  |  |  |  | 
CN(C)CCC(=O)Nc1ccc(NC(=O)CCN(C)C)c2c1C(=O)c1ccccc1C2=O | 16 nM | 40 nM | 360 nM |  |  |  | Weak inhibition | Weak inhibition |  | 
O=C(CCN1CCN(CCO)CC1)Nc1ccc2c(c1)C(=O)c1ccc(NC(=O)CCN3CCN(CCO)CC3)cc1C2=O | 11000 nM | 7900 nM | 7000 nM |  | 16500 nM |  |  |  |  | 
C[N+]1(CC(=O)Nc2ccc3c(c2)C(=O)c2ccc(NC(=O)C[N+]4(C)CCCCC4)cc2C3=O)CCCCC1 | 6500 nM | 4300 nM | 9000 nM |  |  |  |  |  |  | 
O=C(CN1CCOCC1)Nc1ccc2c(c1)C(=O)c1ccc(NC(=O)CN3CCOCC3)cc1C2=O | 5900 nM | 4150 nM | 4500 nM |  | > 50000 nM |  |  |  |  | 
C[N+](C)(C)CCC(=O)Nc1ccc2c(c1)C(=O)c1ccc(NC(=O)CC[N+](C)(C)C)cc1C2=O | 2250 nM | 1900 nM | 4400 nM |  | 17300 nM |  |  |  |  | 
Nc1nc2c(ncn2[C@H]2CC[C@@H](COP(=O)(O)OP(=O)(O)OP(=O)(O)O)O2)c(=O)[nH]1 [DIDEOXY GUANOSINE TRIPHOSPHATE] |  |  |  |  |  |  |  |  | 8600 nM | 
COc1cccc2c1C(=O)c1c(O)c3c(c(O)c1C2=O)C[C@@](O)(C(=O)CO)C[C@@H]3O[C@H]1C[C@H](N)[C@H](O)[C@H](C)O1 [DOXORUBICIN] | 9.6 nM | 6.3 nM | 78 nM |  |  |  | Active |  |  | Weak activity
O=C(CCN1CCOCC1)Nc1ccc(NC(=O)CCN2CCOCC2)c2c1C(=O)c1ccccc1C2=O | 3700 nM | 1950 nM | 21000 nM |  | 33500 nM |  |  |  |  | 
CCC[N+](C)(CCC)CCC(=O)Nc1ccc(NC(=O)CC[N+](C)(CCC)CCC)c2c1C(=O)c1ccccc1C2=O | 1400 nM | 4450 nM | 16000 nM |  |  |  |  |  |  | 
O=C(CCN1CCCCC1)Nc1ccc2c(c1)C(=O)c1ccc(NC(=O)CCN3CCCCC3)cc1C2=O | 1300 nM | 5900 nM | 4000 nM |  | 4500 nM |  |  |  |  | 
O=C(CN1CCCCC1)Nc1ccc2c(c1)C(=O)c1ccc(NC(=O)CN3CCCCC3)cc1C2=O | 1650 nM | 5050 nM | 5000 nM |  | > 50000 nM |  |  |  |  | 
O=C(CCN1CCCCC1CO)Nc1ccc2c(c1)C(=O)c1ccc(NC(=O)CCN3CCCCC3CO)cc1C2=O (centres undefined) | 2450 nM | 14500 nM | 2400 nM |  |  |  |  |  |  | 
CCC[N+](C)(CCC)CCC(=O)Nc1ccc2c(c1)C(=O)c1ccc(NC(=O)CC[N+](C)(CCC)CCC)cc1C2=O | 500 nM | 680 nM | 2000 nM |  |  |  |  |  |  | 
